The source of these data is ChEMBL document CHEMBL5053511, “Discovery of a Novel BCL-XL PROTAC Degrader with Enhanced BCL-2 Inhibition” (J Med Chem, 2021).

Assay [1] has as its target T1, von Hippel-Lindau disease tumor suppressor/Bcl-2-like protein 1 (Homo sapiens, UniProt Q07817+P40337). The experiment in a line: Binding affinity to VHL/ BCL-XL in human RS4-11 cells assessed as ternary complex formation at up to 300 nM measured after 12 hrs by immunoprecipitation assay. It is filed as cell-based.
Target sequence in this assay (P40337 whole entry, looked up): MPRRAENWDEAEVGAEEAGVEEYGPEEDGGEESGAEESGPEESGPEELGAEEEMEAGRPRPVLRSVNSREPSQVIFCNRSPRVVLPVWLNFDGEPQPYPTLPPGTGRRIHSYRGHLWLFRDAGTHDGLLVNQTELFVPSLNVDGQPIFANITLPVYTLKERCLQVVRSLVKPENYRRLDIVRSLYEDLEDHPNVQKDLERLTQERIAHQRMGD
Target sequence in this assay (Q07817 whole entry, looked up): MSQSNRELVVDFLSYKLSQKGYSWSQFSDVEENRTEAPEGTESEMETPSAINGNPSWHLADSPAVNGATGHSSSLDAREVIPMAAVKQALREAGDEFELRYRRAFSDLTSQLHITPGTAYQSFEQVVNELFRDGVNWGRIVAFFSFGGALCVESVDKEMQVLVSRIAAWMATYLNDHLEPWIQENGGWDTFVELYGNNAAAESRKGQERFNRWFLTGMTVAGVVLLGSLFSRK
Assay [2] deals with T2, von Hippel-Lindau disease tumor suppressor/Apoptosis regulator Bcl-2 (Homo sapiens) (UniProt P10415+P40337). The experiment in a line: Binding affinity to Halo-tagged VHL/HiBiT-tagged BCL-2 (unknown origin) expressed in HEK293T cells assessed as ternary complex formation at up to 100000 nM measured after 6 hrs by NanoBRET assay. It is filed as cell-based. Summed up: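 NanoBRET in live HEK 293T cells. Cells were transfected with HaloTag-VHL (1 µg), HiBit-BCL-XL or HiBit-BCL-2 (10 ng) and LgBit (10 ng). After 24 h they were seeded at 2×10^4 per well in Opti-MEM with 4% FBS, with or without HaloTag 618 ligand, and held overnight. Serial compound doses were given for 6 h at 37 °C, then Nano-Glo substrate was added and mBRET ratios read. Mean ± s.e.m. of two experiments in triplicate.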
T2 sequence (P10415 whole entry, looked up): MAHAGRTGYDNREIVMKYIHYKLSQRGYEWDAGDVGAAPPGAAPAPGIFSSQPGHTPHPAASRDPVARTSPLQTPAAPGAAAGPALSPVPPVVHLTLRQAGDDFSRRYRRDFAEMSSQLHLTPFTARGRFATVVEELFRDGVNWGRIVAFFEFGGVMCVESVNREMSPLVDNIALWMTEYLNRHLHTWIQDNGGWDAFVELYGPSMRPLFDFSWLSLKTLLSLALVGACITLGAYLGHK
T2 sequence (P40337 whole entry, looked up): as the sequence (P40337 whole entry, looked up) above

Assay [3] is described as follows: Binding affinity to human BCL-XL expressed in Escherichia coli/recombinant human VHL (54 to end residues) fused to human N-terminal GST-tagged elongin-C/elongin -B/N-terminal His-tagged CUL2/Rbx1 expressed in baculovirus infected Sf21 insect cells measured after 2 hrs by AlphaScreen assay. An outline of the steps: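 AlphaScreen displacement, run with or without VCB. Biotin-Bim (80 nM, for BCL-2) or biotin-Bad (16 nM, for BCL-XL) was combined with serially diluted compound and 6×His protein in 25 mM HEPES pH 7.5, 100 mM NaCl, 0.1% BSA, 0.005% Tween 20. Anti-His acceptor beads were added for 1 h at room temperature, then streptavidin donor beads for 30 min in the dark. Ki was fitted by one-site competitive model from peptide concentration and measured Kd values; reported as mean ± SD of at least two experiments in triplicate.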

Assay [4] has as its target Apoptosis regulator Bcl-2 (Homo sapiens, UniProt P10415). The experiment in a line: Displacement of biotin-tagged MRPEPATIAQELRRIGDEFNA from C-terminal His-tagged human BCL-2 (1` to 211 residues) expressed in Escherichia coli measured after 2 hrs by AlphaScreen assay. Summed up:
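AlphaScreen displacement, run with or without VCB. Anti-His acceptor beads were added for 1 h at room temperature, then streptavidin donor beads for 30 min in the dark. Ki was fitted by one-site competitive model from peptide concentration and measured Kd values; reported as mean ± SD of at least two experiments in triplicate.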

Assay [5] deals with T1, von Hippel-Lindau disease tumor suppressor/Bcl-2-like protein 1. The experiment in a line: Protac activity at VHL/BCL-XL in human RS4-11 cells assessed as decrease in BCL-XL protein level by densitometric analysis. The format is cell-based. Summed up:
(§1)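 MOLT-4 or RS4;11 cells were treated at a range of concentrations for 16 h. BCL-XL was immunoblotted with β-actin loading control, and band densitometry was normalised to β-actin. Mean ± SD of three independent experiments in triplicate.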
Target sequence in this assay (Q07817 whole entry): as the sequence (Q07817 whole entry, looked up) above
Target sequence in this assay (P40337 whole entry): as the sequence (P40337 whole entry, looked up) above

Assay [6] shares this target. The experiment in a line: Protac activity at VHL/BCL-XL in human MOLT-4 cells assessed as decrease in BCL-XL protein level by densitometric analysis. It is filed as cell-based. An outline of the steps:
as §1
Target sequence in this assay (Q07817 whole entry): as the sequence (Q07817 whole entry, looked up) above
Target sequence in this assay (P40337 whole entry): as the sequence (P40337 whole entry, looked up) above

Assay [7] relates to MOLT-4. The experiment in a line: Induction of apoptosis in human MOLT-4 cells assessed as late apoptotic cells at 10 nM measured after 48 hrs in presence of QVD by annexinV-FITC/propidium iodide staining based flow cytometry (reference value: 1%). The format is functional.
For assay [8], the target named is T2, von Hippel-Lindau disease tumor suppressor/Apoptosis regulator Bcl-2 (Homo sapiens). The experiment in a line: Binding affinity to VHL/BCL-2 in human RS4-11 cells assessed as ternary complex formation at up to 300 nM measured after 12 hrs in presence of VHL-032 by immunoprecipitation assay. It is filed as cell-based.
For assay [9], the system named is MOLT-4. The experiment in a line: Induction of apoptosis in human MOLT-4 cells assessed as early apoptotic cells at 10 nM measured after 48 hrs by annexinV-FITC/propidium iodide staining based flow cytometry (reference value: 2%). The format is functional.
In assay [10] the test system is MOLT-4. The experiment in a line: Induction of apoptosis in human MOLT-4 cells assessed as early apoptotic cells at 10 nM measured after 48 hrs in presence of QVD by annexinV-FITC/propidium iodide staining based flow cytometry (reference value: 2%). It is filed as functional.

Activity calls are given as the source filed them. The rule behind the calls is not given here.

Chain of Apoptosis regulator Bcl-2 (P10415 whole entry): as the sequence (P10415 whole entry, looked up) above

On to `Cc1ncsc1-c1ccc([C@H](C)NC(=O)[C@@H]2C[C@@H](O)CN2C(=O)[C@@H](NC(=O)CCCCCCCCC(=O)NC[C@]2(C)CCC(c3ccc(Cl)cc3)=C(CN3CCN(c4ccc(C(=O)NS(=O)(=O)c5ccc(N[C@H](CCN6CCOCC6)CSc6ccccc6)c(S(=O)(=O)C(F)(F)F)c5)cc4)CC3)C2)C(C)(C)C)cc1`, for which the outcome in assay [1] and in [2] was Active. Besides, the results for the Kd in assay [3] and in assay [4] were 0.65 nM and 1.22 nM, respectively. Further, the DC50 in assay [5] came to 11.6 nM; in [6], 14.3 nM. For the same molecule, the Activity in the assay with MOLT-4 [7] was 13%; in the assay on MOLT-4 [9] it was 25%; in the assay on MOLT-4 [10], 1%. In assay [8], the outcome was inactive.
